Data as given in PMC4110911 (Bioorganic & medicinal chemistry letters, 2014).

Key:
[1] = tested on: PKC; test: PepTag non-radioactive PKC assay; format: biochemical; conditions: read-out: IC50 value, PKC; mean ± standard deviation, triplicate
[2] = Distribution of compound in tissues and plasma after chronic oral administration; format: in vivo; conditions: CD1 mice, oral gavage 5 mg/Kg daily for 75 days, n = 4
Method in brief: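 CD1 mice: four treated, two untreated. Test compound was given by oral gavage at 5 mg/Kg once daily for 75 days. Brain, pancreas, liver, kidney, lung and plasma were then assayed for the compound by a previously reported procedure. Levels are in µM as mean ± standard deviation; ND = not detectable.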

[3] = tested on: liver transaminases, aspartate aminotransferase (AST) and alanine transaminase (ALT); test: Plasma liver transaminase; format: in vivo; conditions: mice, 5 mg/kg daily by oral gavage for 75 days, vs control mice

| SMILES | IC50 [1] [µM] | Concentration of 3, Kidney [2] [µM] | Concentration of 3, Liver [2] [µM] | Concentration of 3, Pancreases [2] [µM] | Concentration of 3, Plasma [2] [µM] | ALT enzyme activity in plasma [3] | AST enzyme activity in plasma [3] |
| --- | --- | --- | --- | --- | --- | --- | --- |
| COc1cc(NCc2ccc(O)cc2)c2nccc(C)c2c1Oc1cccc(C(F)(F)F)c1 [Compound 3] | 240 ± 21.2 | 16.1 ± 2.1 | 7.1 ± 0.6 | 26.5 ± 6.6 | 4.5 ± 0.3 | No significant difference | No significant difference |
| COc1cc(NCc2cccc3cccnc23)c2nccc(C)c2c1Oc1cccc(C(F)(F)F)c1 [Compound 7] | 400 ± 13.7 |  |  |  |  |  |  |
